Structures are written as SMILES.

What all share (assay type): functional
For assay [1], the species on record is Cavia porcellus. In words: Effect on the frequency rate of spontaneously beating atria from Reserpine-treated guinea pigs as percentage variation from the control at concentration of 10E-5 M. An outline of the steps: (§1)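 Atria from reserpine-treated guinea pigs (reserpine 2 mg/kg ip, 48 and 24 h before death; only tyramine-unresponsive preparations used). Bath solution at 29 °C, gassed 95% O2/5% CO2, pH 7.5, resting tension […]. After 90 min equilibration, compound added cumulatively, 5 min per concentration. Isometric developed-tension amplitude or beating rate given as % variation from untreated control. Mean ± SEM, 6-10 assays.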

The species entered for assay [2] is Cavia porcellus. In words: Effect on the contractile force of spontaneously beating atria from Reserpine-treated guinea pigs as percentage variation from the control at concentration of 10E-5 M. An outline of the steps:
as §1

The species named for assay [3] is Cavia porcellus. The experiment in a line: Effect on the contractile force of spontaneously beating atria from Reserpine-treated guinea pigs as percentage variation from the control at concentration of 3 x 10E-6 M. An outline of the steps: as §1
For assay [4], the species on record is Cavia porcellus. The experiment in a line: Effect on the contractile force of spontaneously beating atria from Reserpine treated guinea pigs as percentage variation from the control at concentration of 10E-4 M. In outline:
as §1

The species entered for assay [5] is Cavia porcellus. In words: Effect on the frequency rate of spontaneously beating atria from Reserpine-treated guinea pigs as percentage variation from the control at concentration of 10E-4 M. In outline: as §1
For assay [6], the species on record is Cavia porcellus. The experiment in a line: Effect on the contractile force of spontaneously beating atria from Reserpine-treated guinea pigs as percentage variation from the control at concentration of 3 x 10E-5 M. In outline:
as §1

Assay [7] is filed under the species Cavia porcellus. The experiment in a line: Effect on the contractile force of spontaneously beating atria from Reserpine-treated guinea pigs as percentage variation from the control at concentration of 10E-6 M. An outline of the steps: as §1
The species entered for assay [8] is Cavia porcellus. The experiment in a line: Compound was evaluated for its effect on the frequency rate of spontaneously beating atria from Reserpine-treated guinea pigs as percentage variation from the control at concentration of 3 x 10E-5 M. An outline of the steps:
as §1

The species entered for assay [9] is Cavia porcellus. In words: Compound was evaluated for its effect on the frequency rate of spontaneously beating atria from Reserpine-treated guinea pigs as percentage variation from the control at concentration of 3 x 10E-6 M. In outline: as §1
For assay [10], the species on record is Cavia porcellus. The experiment in a line: Effect on the frequency rate of spontaneously beating atria from Reserpine-treated guinea pigs as percentage variation from the control at concentration of 10E-3 M. In outline:
as §1

The species entered for assay [11] is Cavia porcellus. In words: Effect on the frequency rate of spontaneously beating atria from Reserpine-treated guinea pigs as percentage variation from the control at concentration of 10E-6 M. An outline of the steps: as §1
Assay [12] is filed under the species Cavia porcellus. In words: Compound was evaluated for its effect on the frequency rate of spontaneously beating atria from Reserpine-treated guinea pigs as percentage variation from the control at concentration of 3 x 10E-4 M. In outline: as §1
Assay [13] is filed under the species Cavia porcellus. The experiment in a line: Effect on the contractile force of spontaneously beating atria from Reserpine-treated guinea pigs as percentage variation from the control at concentration of 10E-3 M. An outline of the steps:
as §1

For assay [14], the species on record is Cavia porcellus. The experiment in a line: Effect on the contractile force of spontaneously beating atria from Reserpine-treated guinea pigs as percentage variation from the control at concentration of 3 x 10E-4 M. An outline of the steps: as §1

On to `CCOC(=O)c1cnc(N(C)C)nc1CC`, for which the Variation in assay [1] is given as -9.37%; in assay [2], -39.54%; in assay [3], 0%; in assay [4], -100%; in assay [5], -100%; in assay [6] it was -67.44%. The Variation in [7] was 0%; in [8], -14.76%; in assay [9], -6.25%.

As for `CC(C)c1nc(N(C)C)ncc1C(=O)O`, the Variation in assay [1] was -3.13%; in assay [2], 7.13%; in [3], 4.06%; in assay [4], 11.77%; in assay [5] it was -14.28%; in [10], -28.57%. Further, the Variation in assay [6] was 7.79%; in assay [7], 1.79%; in [11] it was 0%; in assay [12], -17.58%; in assay [13], 23.17%; in [8], -10.71%. Further, the Variation in assay [9] is on record as -3.13%; in [14], 16.41%.

In the case of `COCc1nc(N(C)C)ncc1C(=O)O`, the Variation was 0% in assay [1]; 9.99% in assay [2]; 9.16% in assay [3]; 8.24% in assay [4]; -6.25% in [5]; -9.37% in [10]. Also, the Variation in assay [6] is listed as 9.72%; in assay [7], 5.46%; in assay [11] it was 0%; in [12], -6.25%; in assay [13], 5.92%; in assay [8], -3.12%. The Variation in assay [9] was found to be 0%; in assay [14], 8.19%.

Consider `COCc1ccnc(N(C)C)n1`, for which the Variation in assay [1] is given as -1.33%; in assay [2], 0%; in [3] it was 0%; in [4], -9.03%; in assay [5], -4%; in assay [10], -9.33%. Also, the Variation in assay [6] was -8.02%; in assay [7], 0%; in [11], 0%; in assay [12], 4%; in assay [13], -20.93%; in assay [8], -4%. In addition, the Variation in assay [9] was 0%; in [14], -11.89%.

With `CN(C)c1ncc(C(=O)O)c(-c2ccccc2)n1`, the Variation is 0% in assay [1]; 11.47% in [2]; 10.63% in assay [3]; 12.75% in assay [4]; -3.12% in assay [5]; -6.25% in [10]. Besides, the Variation in assay [6] is 12.11%; in assay [7] it was 6.62%; in [11] it was 0%; in [12], -3.12%; in [13], 18.2%; in [8], 0%. The Variation in assay [9] is recorded as 0%; in assay [14] it was 14.22%.

Take `CCOC(=O)c1cnc(N(C)C)nc1C(C)C`: the Variation in [1] is -3.51%; in assay [2] it was 1.06%; in [3] it was 3.19%; in assay [4], -57.53%; in assay [5], -2.94%; in [6], -34.22%. In addition, the Variation in [7] is listed as 0%; in assay [11] it was -3.85%; in [12] it was -100%; in assay [8] it was -0.91%; in assay [9] it was -2.94%; in [14], -100%.

Consider `CCCc1nc(N(C)C)ncc1C(=O)OCC`, for which the Variation is -57.89% in assay [2]; -5.29% in assay [3]; 0% in [4]; -100% in assay [6]; 0% in assay [7]; 0% in [11].

`CCOC(=O)c1cnc(N(C)C)nc1C(C)(C)C`: the Variation in assay [1] is 4.76%; in assay [2], -12.52%; in assay [3], 2.08%; in assay [4], -100%; in assay [5], -100%; in [6], -50.08%. Further, the Variation in assay [7] is reported as 0%; in assay [11] it was 0%; in assay [8], -7.64%; in [9], 0%.

For `CC(C)c1ccnc(N(C)C)n1`, the Variation in assay [1] is recorded as -5.15%; in assay [2], -8.84%; in [3], 0%; in [4] it was -68.77%; in [5], -41.66%; in assay [10], -100%. Also, the Variation in [6] is listed as -28.95%; in assay [7], 0%; in assay [11], 0%; in [12], -41.66%; in [13], -100%; in assay [8], -17.26%. The Variation is reported as -5.15% in assay [9] and -86.36% in assay [14].

`CCOC(=O)c1cnc(N(C)C)nc1-c1ccccc1`: the Variation in assay [1] is 3.7%; in assay [2], 12.05%; in [3], 10.24%; in assay [4], -40.74%; in assay [5] it was -3.7%; in assay [10], -100%. Besides, the Variation in [6] was 2.25%; in assay [7], 1.73%; in assay [11], 0%; in assay [12], -14.81%; in assay [13], -100%; in assay [8], 7.4%. Further, the Variation in assay [9] is 0%; in assay [14], -70.37%.

On to `CN(C)c1nccc(C(C)(C)C)n1`, for which the Variation was -6.66% in assay [1]; -5.56% in [2]; 1.13% in assay [3]; -37.31% in [4]; -16.66% in [5]; -40% in assay [10]. For the same compound, the Variation in assay [6] is -24.35%; in assay [7], 0%; in assay [11] it was 0%; in assay [12], -30.01%; in assay [13] it was -35.14%; in assay [8], -13.33%. In addition, the Variation is given as 0% in assay [9] and -34.94% in assay [14].

In the case of `CCc1ccnc(N(C)C)n1`, the Variation in assay [1] is -3.03%; in [2], 15.05%; in assay [3], 9.91%; in [4] it was -10.54%; in [5], -14.95%; in assay [10] it was -42.41%. Besides, the Variation is 9.21% in assay [6]; 5.39% in assay [7]; 0% in assay [11]; -28.91% in assay [12]; -84.45% in assay [13]; -4.77% in assay [8]. The values for the Variation in assay [9] and in assay [14] were 0% and -43.95%, respectively.

Source of the values: ChEMBL document CHEMBL1129639, “Synthesis and cardiotonic activity of novel pyrimidine derivatives: crystallographic and quantum chemical studies” (J Med Chem, 1996).
